Test [1] in a line: Cytotoxicity against human 8392B cells after 48 hrs by trypan blue exclusion assay. The test is classed as cell-based. A digest of the protocol:
(§1)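 Human MV522 lung adenocarcinoma (target) and 8392 B-cell lymphoma/leukemia (nontarget) lines. Compounds were made as 1 mg/mL stocks in cell-culture-grade DMSO and diluted in sterile 10% DMSO/PBS just before addition. Cells were exposed continuously for 48 h, and controls received equal DMSO/PBS vehicle. Cell survival was scored at 48 h by trypan blue exclusion.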

The nature of test [2]: Selectivity index, ratio of IC50 for human 8392B cells to IC50 for human MV522 cells. The test is classed as functional.
Test [3] in a line: Cytotoxicity against human MV522 cells after 48 hrs by trypan blue exclusion assay. Format: functional, cell-based. As to conditions: MV522, 48 h. A digest of the protocol:
as §1

For another test, the system named is MV522. Put plainly: In-vivo antitumor activity against human MV522 cells assessed as induction of tumor shrinkage in xenograft model at nontoxic dose. The test is classed as functional, cell-based. A general note: A xenograft is tissue or cells of one species grown in another, often human tumour cells in immunodeficient mice.

The structures appear in SMILES notation. Calls of active or inactive are those of the source. The calls are words filed in the database; no cut-off is given here. Some results are limits rather than exact numbers.

As usually defined, the IC50 is the concentration that inhibits the measured activity by half. Read a low IC50 as inhibition by little substance. `CC1=C(CNS(N)(=O)=O)C2=C(C)C3(CC3)[C@@](C)(O)C(=O)C2=C1`: the IC50 in test [1] was above 9300 nM; in test [3], 300 nM. For the same molecule, in test [2], the “Ratio IC50” value was above 31.
In the case of `CC1=C(CO)C2=C(C)C3(CC3)[C@@](C)(O)C(=O)C2=C1` [IROFULVEN], the concentration for half-maximal inhibition (IC50) in test [1] came to 76 nM; in test [3] it was 170 nM.
As for `CC1=C(CNC(=O)NCCCl)C2=C(C)C3(CC3)[C@@](C)(O)C(=O)C2=C1`, the IC50 in test [1] was above 8500 nM.
In turn, `CC1=C(CCCNC(=O)N2CCC(N3CCCCC3)CC2)C2=C(C)C3(CC3)[C@@](C)(O)C(=O)C2=C1` yielded a concentration for half-maximal inhibition (IC50) in test [1] of 9000 nM.
`CC1=C(CCCOC(=O)N2CCCCC2)C2=C(C)C3(CC3)[C@@](C)(O)C(=O)C2=C1`: the IC50 worked out at 7100 nM in test [1] and 1200 nM in test [3]. Moreover, the “Ratio IC50” value in test [2] is reported as 6.
In the case of `CC1=C(CCCOC(=O)NCCO)C2=C(C)C3(CC3)[C@@](C)(O)C(=O)C2=C1`, the outcome in the test on MV522 was Active.
In turn, `CC1=C(CCCOC(=O)NCCCl)C2=C(C)C3(CC3)[C@@](C)(O)C(=O)C2=C1` gave an IC50 in test [3] of 57 nM.
Take `CC1=C(CCCNC(=O)NO)C2=C(C)C3(CC3)[C@@](C)(O)C(=O)C2=C1`: in test [1], the IC50 was above 9000 nM.
Still for that read-out and setting: next, `CC1=C(CCCOC(=O)N2CCOCC2)C2=C(C)C3(CC3)[C@@](C)(O)C(=O)C2=C1`: 62200 nM.
`CC1=C(CCCNS(N)(=O)=O)C2=C(C)C3(CC3)[C@@](C)(O)C(=O)C2=C1`: the outcome with MV522 was Active. Moreover, the IC50 is 54000 nM in test [1] and 76 nM in test [3]. Further, in test [2], the “Ratio IC50” value stood at 710.
For `CC1=C(CCCNS(=O)(=O)c2ccc(C)cc2)C2=C(C)C3(CC3)[C@@](C)(O)C(=O)C2=C1`, half-maximal inhibition in test [3] (IC50) required 580 nM.
Regarding `CC1=C(CCCNS(C)(=O)=O)C2=C(C)C3(CC3)[C@@](C)(O)C(=O)C2=C1`, in the test with MV522, the result was Active. Moreover, the IC50 in test [1] stood at 42000 nM; in test [3], 280 nM. In addition, in test [2], the “Ratio IC50” value is recorded as above 150.
`CC1=C(CCCNC(=O)NCCO)C2=C(C)C3(CC3)[C@@](C)(O)C(=O)C2=C1`: the IC50 is above 2800 nM in test [1] and below 80 nM in test [3]. Also, the “Ratio IC50” value in test [2] is listed as above 35.
In test [1], `CC1=C(CNS(C)(=O)=O)C2=C(C)C3(CC3)[C@@](C)(O)C(=O)C2=C1` had an IC50 above 9300 nM.
Regarding `CC1=C(CNC(=O)NCCO)C2=C(C)C3(CC3)[C@@](C)(O)C(=O)C2=C1`, the IC50 in test [1] is above 9000 nM; in test [3], 190 nM. Moreover, the “Ratio IC50” value in test [2] is above 47.
Molecule `CONC(=O)NCC1=C(C)C=C2C(=O)[C@](C)(O)C3(CC3)C(C)=C21` came in with an IC50 in test [1] above 9400 nM.
In the case of `CC1=C(CNC(=O)NO)C2=C(C)C3(CC3)[C@@](C)(O)C(=O)C2=C1`, the half-maximal inhibitory concentration (IC50) in test [1] was determined as 9800 nM; in test [3], 190 nM. In addition, the “Ratio IC50” value in test [2] was above 51.
In the same order, the values of `CC1=C(CCCNS(=O)(=O)NO)C2=C(C)C3(CC3)[C@@](C)(O)C(=O)C2=C1` are 250 nM, 8 nM and 31.
